Results from ChEMBL document CHEMBL4014317, “Urinary Tract Infection: Which Conformation of the Bacterial Lectin FimH Is Therapeutically Relevant?” (J Med Chem, 2017).
Values after ≈ are worked out from the molar mass of the structure shown.

Experiments:
[1] = (§1) Competitive binding affinity to full length 6His-tagged recombinant Escherichia coli FimH CRD expressed in Escherichia coli HM125 after 1 hr in presence of fluorescence labelled N-(2-(3-(3',6'-dihydroxy-3-oxo-3H-spiro[isobenzofuran-1,9'-xanthene]-5-yl)thioureido)ethyl)-4-methylbenzamide by fluorescence polarization assay
Procedure, shortened: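 Full-length FimH was stabilized by FimG donor-strand peptide complementation. Serially diluted competitor was titrated into 300 nM FimHFL plus 10 nM fluorescent ligand in 20 mM HEPES pH 7.4, 150 mM NaCl, 50 μg/mL BSA. Mixtures were incubated ≥1 h at rt, and FP was read at excitation 485 nm and emission 528 nm. KD came from an equilibrium competition fit, n = 1.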

[2] = Kinetic solubility of compound in pH 7.4 buffer after 15 hrs; assay type: physicochemical; conditions: read-out: Kinetic_solubility
Procedure, shortened: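 DMSO stock (100 mM) was diluted into aqueous universal buffer pH 7.4 to 1 mM final (1% DMSO), in triplicate. After 15 h, solutions were filtered and mixed 1:1 with 1-propanol. Dissolved amount was quantified by UV (190–500 nm) against reference spectra at 0.167 mM in buffer/propanol.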

[3] = 1-octanol/water partition coefficient, log D of the compound at 1 uM at pH 7.4 after 2 hrs by LC-MS analysis; assay type: physicochemical
[4] = as §1, with “to” for “to full length”, “lectin domain” for “CRD”, “24 hrs” for “1 hr”
Procedure, shortened: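 FimH lectin domain (His6-tagged via thrombin site) was expressed in E. coli HM125 and affinity-purified. Serially diluted competitor was added to 50 nM protein plus 50 nM fluorescent ligand in 20 mM HEPES pH 7.4, 150 mM NaCl, 50 μg/mL BSA. Mixtures were incubated ≥24 h at equilibrium, and FP was read at 485/528 nm. KD came from an equilibrium competition fit, n = 3, SD.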

[5] = Binding affinity to full length 6His-tagged recombinant Escherichia coli FimH CRD expressed in Escherichia coli HM125 by isothermal titration calorimetry
Procedure, shortened: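 FimHFL was coexpressed with FimC in E. coli HM125, and FimC was displaced by a FimG donor-strand peptide to give a stable construct. Buffer was 20 mM HEPES pH 7.4, 150 mM NaCl, with protein extensively dialyzed against it. Ligand (200–600 μM) was titrated into 20.3–62.1 μM protein in 1.5–2 μL injections at rt, single run. Isotherms were integrated automatically.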

[6] = system: Escherichia coli; assay: Selectivity ratio of Kd for full length 6His-tagged recombinant Escherichia coli FimH CRD expressed in Escherichia coli HM125 to Kd for 6His-tagged recombinant Escherichia coli FimH lectin domain expressed in Escherichia coli HM125
Procedure, shortened: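 Competitive FP, with Kd for each construct and the ratio taken as FimHFL/FimHLD. FimHFL was stabilised by donor-strand (DsG) complementation, run at 300 nM with 10 nM tracer for ≥1 h. FimHLD and tracer were equimolar at 50 nM, ≥24 h. Buffer: 20 mM HEPES pH 7.4, 150 mM NaCl, 50 μg/mL BSA; rt. Ex 485/em 528 nm, equilibrium competition fit; FL n=1, LD n=3.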

Row | solubility kinetic at 15 h [2] [µg/mL] | logD at 2 h, 1 µM [3] | Selectivity ratio [6] | SMILES | Kd [1] [nM] | Kd [4] [nM] | Kd [5] [nM]
1 | 7.1 (≈ 18.6 µM) | 3 |  | Cc1cccc(-c2ccc(O[C@H]3O[C@H](CO)[C@@H](O)[C@H](O)[C@@H]3O)c(Cl)c2)c1 | 380 | 1.7 | 
2 | 5.5 (≈ 15 µM) | 2.6 |  | OC[C@H]1O[C@H](Oc2ccc(-c3ccccc3)cc2Cl)[C@@H](O)[C@@H](O)[C@@H]1O | 458 | 2.8 | 
3 | 16 (≈ 39.1 µM) | 2.1 |  | CC(=O)c1ccc(-c2ccc(O[C@H]3O[C@H](CO)[C@@H](O)[C@H](O)[C@@H]3O)c(Cl)c2)cc1 | 98.6 | 0.3 | 
4 |  |  |  | Cc1ccc(C(=O)NCCNC(=S)Nc2ccc3c(c2)C(=O)OC32c3ccc(O)cc3Oc3cc(O)ccc32)cc1 | 137 |  | 
5 | 117 (≈ 284 µM) | 2.3 |  | O=[N+]([O-])c1ccc(-c2ccc(O[C@H]3O[C@H](CO)[C@@H](O)[C@H](O)[C@@H]3O)c(Cl)c2)cc1 | 140 | 0.5 | 
6 | 1 (≈ 2.13 µM) |  |  | OC[C@H]1O[C@H](Oc2ccc(-c3ccc(Cl)c(C(F)(F)F)c3)cc2Cl)[C@@H](O)[C@@H](O)[C@@H]1O | 377 | 5.7 | 
7 | 2.3 (≈ 5.28 µM) |  |  | OC[C@H]1O[C@H](Oc2ccc(-c3ccc(Cl)c(Cl)c3)cc2Cl)[C@@H](O)[C@@H](O)[C@@H]1O | 692 | 4.3 | 
8 | 227 (≈ 579 µM) | 2.1 |  | N#Cc1cccc(-c2ccc(O[C@H]3O[C@H](CO)[C@@H](O)[C@H](O)[C@@H]3O)c(Cl)c2)c1 | 85.9 | 0.3 | 
9 | 3.5 (≈ 8.72 µM) | 3.3 |  | OC[C@H]1O[C@H](Oc2ccc(-c3ccc(Cl)cc3)cc2Cl)[C@@H](O)[C@@H](O)[C@@H]1O | 251 | 3.9 | 
10 | 3.8 (≈ 9.58 µM) | 2.7 |  | COc1ccc(-c2ccc(O[C@H]3O[C@H](CO)[C@@H](O)[C@H](O)[C@@H]3O)c(Cl)c2)cc1 | 344 | 2 | 
11 | > 280 | 2.4 |  | COc1ccccc1-c1ccc(O[C@H]2O[C@H](CO)[C@@H](O)[C@H](O)[C@@H]2O)c(Cl)c1 | 391 | 2.3 | 
12 | 8 (≈ 18.4 µM) |  |  | OC[C@H]1O[C@H](Oc2ccc(-c3ccc(Cl)cc3Cl)cc2Cl)[C@@H](O)[C@@H](O)[C@@H]1O | 465 | 2.8 | 
13 | 28 (≈ 69.8 µM) | 3.1 |  | OC[C@H]1O[C@H](Oc2ccc(-c3ccccc3Cl)cc2Cl)[C@@H](O)[C@@H](O)[C@@H]1O | 434 | 2.6 | 
14 | 7.4 (≈ 19.4 µM) | 3.3 |  | Cc1ccc(-c2ccc(O[C@H]3O[C@H](CO)[C@@H](O)[C@H](O)[C@@H]3O)c(Cl)c2)cc1 | 297 | 2.7 | 
15 |  |  |  | N#Cc1ccc(-c2ccc(O[C@H]3O[C@H](CO)[C@@H](O)[C@H](O)[C@@H]3O)c(Cl)c2)cc1 | 83.8 |  | 130
16 | 23 (≈ 55.9 µM) | 2.4 |  | O=[N+]([O-])c1cccc(-c2ccc(O[C@H]3O[C@H](CO)[C@@H](O)[C@H](O)[C@@H]3O)c(Cl)c2)c1 | 39.1 | 0.1 | 
17 | > 3000 | 1.7 | 100 | CCCCCCCO[C@H]1O[C@H](CO)[C@@H](O)[C@H](O)[C@@H]1O | 3600 |  | 3200
18 | 5.7 (≈ 14.2 µM) | 3.2 |  | OC[C@H]1O[C@H](Oc2ccc(-c3cccc(Cl)c3)cc2Cl)[C@@H](O)[C@@H](O)[C@@H]1O | 353 | 2.3 | 
19 | 22 (≈ 50.6 µM) | 3.4 |  | OC[C@H]1O[C@H](Oc2ccc(-c3ccc(C(F)(F)F)cc3)cc2Cl)[C@@H](O)[C@@H](O)[C@@H]1O | 415 | 3.9 | 
20 | 135 (≈ 354 µM) | 2.9 |  | Cc1ccccc1-c1ccc(O[C@H]2O[C@H](CO)[C@@H](O)[C@H](O)[C@@H]2O)c(Cl)c1 | 436 | 2.5 | 
21 | 36 (≈ 82.8 µM) | 3.3 |  | OC[C@H]1O[C@H](Oc2ccc(-c3cccc(C(F)(F)F)c3)cc2Cl)[C@@H](O)[C@@H](O)[C@@H]1O | 575 | 3.3 | 
